Laboratory results: ChEMBL document CHEMBL2331445, “Chemical, biochemical and microbiological properties of a brominated nitrovinylfuran with broad-spectrum antibacterial activity” (Bioorg Med Chem, 2013)
≈ marks a conversion by molar mass, not a printed value. Calls of active or inactive are those of the source. The calls are words filed in the database; no cut-off is given here.

Columns and labels:
[1] = target: UDP-N-acetylglucosamine 1-carboxyvinyltransferase (Escherichia coli K-12, UniProt P0A749, C115D); assay: Inhibition of Escherichia coli MurA C115D mutant expressed in Escherichia coli BL21(lambdaDE3) using UNAG and PEP as substrate incubated for 10 mins prior to PEP addition measured after 60 mins by spectrophotometric analysis; conditions: read-out: IC50
Sequence of UDP-N-acetylglucosamine 1-carboxyvinyltransferase (Escherichia coli K-12, UniProt P0A749, C115D) (P0A749 whole entry C115D): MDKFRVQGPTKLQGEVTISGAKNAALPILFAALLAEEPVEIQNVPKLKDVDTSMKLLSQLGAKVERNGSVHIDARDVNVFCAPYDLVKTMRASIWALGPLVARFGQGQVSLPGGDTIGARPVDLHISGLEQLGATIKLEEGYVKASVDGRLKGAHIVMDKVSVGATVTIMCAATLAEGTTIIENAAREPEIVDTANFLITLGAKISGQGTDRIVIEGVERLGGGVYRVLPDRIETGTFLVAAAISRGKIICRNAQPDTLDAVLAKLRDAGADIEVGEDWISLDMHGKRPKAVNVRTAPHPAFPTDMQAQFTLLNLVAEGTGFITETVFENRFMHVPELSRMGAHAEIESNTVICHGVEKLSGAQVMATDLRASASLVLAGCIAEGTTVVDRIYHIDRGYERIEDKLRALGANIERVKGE

[2] = Drug degradation assessed as 5-bromofuran-2-carbaldehyde formation at 100 uM by HPLC-UV analysis in absence of MurA; format: physicochemical
Summary of the method: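 Test compound (100 µM) was held under standard MurA assay buffer conditions without enzyme, then stopped at several time points. HPLC-UV used a C18 column, 37 °C, and a 0.1% TFA water/acetonitrile gradient. Aldehyde formation was followed at 290 nm.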

Staphylococcus aureus [3] = assay: microbe, parasite or virus in culture; format: functional; conditions: ATCC 25923
[4] = target: T1, UDP-N-acetylglucosamine 1-carboxyvinyltransferase (Escherichia coli K-12, UniProt P0A749); assay: Induction of Escherichia coli MurA-mediated 2-bromo-5-(2-nitrovinyl)furan formation assessed as enzyme-(R)-methyl 3-mercapto-2-(6-methoxy-2-oxo-2H-chromene-3-carboxamido)propanoate adduct level at 200 to 300 uM after 1 hr by SDS-PAGE analysis
T1 sequence (P0A749 whole entry): as the sequence (P0A749 whole entry C115D) above, with D115C counted along it
Summary of the method: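 E. coli MurA was incubated with the fluorescent coumarin cysteine thiol, with or without test compound. After 1 h, aliquots were quenched in non-reducing Laemmli buffer (one sample in reducing buffer), heated to 95 °C for 3 min and run on 12% SDS-PAGE. Protein-bound fluorophore was imaged at 365 nm excitation.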

[5] = tested on: UDP-N-acetylglucosamine 1-carboxyvinyltransferase (Escherichia coli K-12), P0A749 [C115D]; assay: Inhibition of Escherichia coli MurA C115D mutant expressed in Escherichia coli BL21(lambdaDE3) using UNAG and PEP as substrate at 50 to 500 uM incubated for 30 mins by 2,2'-dithiopyridine based spectrophotometric analysis
Sequence of UDP-N-acetylglucosamine 1-carboxyvinyltransferase (Escherichia coli K-12), P0A749 [C115D] (P0A749 whole entry C115D): as the sequence (P0A749 whole entry C115D) above
Summary of the method: (§1)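 MurA (wild-type or C115D) was incubated with test compound at an equimolar ratio or 10-fold excess in 50 mM Tris pH 7.8 at room temperature for 30 min. 2,2'-Dithiodipyridine was then added in 0.5 M citrate pH 4 with 6 M urea for 30 min and quenched with 4% TFA. 2-Thiopyridone was measured by HPLC at 342 nm against a compound-free control.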

HaCaT = assay: Cytotoxicity against human HaCaT cells after 72 hrs by crystal violet staining method; format: ADME, cell-based
[6] = Half life of the compound in citrate buffer at pH 6
[7] = Cytotoxicity against human Flow 2002 cells after 72 hrs by crystal violet staining method; format: ADME, cell-based; conditions: Flow 2002, 72 h
[8] = target: UDP-N-acetylglucosamine 1-carboxyvinyltransferase (Escherichia coli K-12) (UniProt P0A749); assay: Inhibition of Escherichia coli MurA expressed in Escherichia coli BL21(lambdaDE3) using UNAG and PEP as substrate at 5 uM incubated for 10 mins […] measured after 60 mins by spectrophotometric analysis
Sequence of UDP-N-acetylglucosamine 1-carboxyvinyltransferase (Escherichia coli K-12) (P0A749 whole entry): as the sequence (P0A749 whole entry C115D) above, with D115C counted along it
Summary of the method: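 MurA (12 nM) was pre-incubated with UNAG and inhibitor for 10 min at 37 °C, and the reaction was started with PEP. Final conditions: UNAG 250 µM, PEP 125 µM, 25 mM Tris pH 7.8, 0.1% BSA, 1% DMSO. After 60 min at 37 °C, malachite green/molybdate reagent was added and phosphate was read at 620 nm after 10 min. Run in triplicate.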

[9] = Inhibition of Pseudomonas aeruginosa MurA expressed in Escherichia coli BL21(lambdaDE3) using UNAG and PEP as substrate incubated for 10 mins prior to PEP addition measured after 60 mins by spectrophotometric analysis; conditions: read-out: IC50
[10] = Inhibition of Staphylococcus aureus MurA2 expressed in Escherichia coli BL21(lambdaDE3) using UNAG and PEP as substrate incubated for 10 mins prior to PEP addition measured after 60 mins by spectrophotometric analysis; conditions: read-out: IC50
Calu-6 = assay: Cytotoxicity against human Calu6 cells after 72 hrs by crystal violet staining method; format: ADME, cell-based; conditions: Calu-6, 72 h
[11] = target: UDP-N-acetylglucosamine 1-carboxyvinyltransferase (Escherichia coli K-12) (UniProt P0A749); assay: Irreversible inhibition of Escherichia coli MurA expressed in Escherichia coli BL21(lambdaDE3) using UNAG and PEP as substrate at 1.25 uM incubated up to 80 min prior to PEP addition measured after 60 mins by spectrophotometric analysis; conditions: TDE = time-dependent effect
Summary of the method: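 Phosphate-release MurA assay: 12 nM E. coli MurA, 250 µM UNAG, 125 µM PEP, 25 mM Tris pH 7.8, 0.1% BSA, 37 °C. The pre-incubation period of inhibitor with enzyme was varied before PEP addition. Reaction ran 60 min, was stopped with malachite green reagent, and read at 620 nm.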

Escherichia coli [12] = assay: microbe, parasite or virus in culture; format: functional; conditions: ATCC 25922
[13] = Half life of the compound in Muller-Hinton medium at 100 uM at pH 7.2; format: physicochemical
Summary of the method: (§2)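 Compound (100 µM) was dissolved in Müller-Hinton medium (pH 7.2, or adjusted to pH 5.8) and aliquots were injected onto HPLC at different time points. Parent disappearance was read at 390 nm. Half-life came from a first-order plot of log peak area versus time, t1/2 = ln2/kobs.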

[14] = target: Prothrombin (Homo sapiens) (UniProt P00734); conditions: at 25 µM
Escherichia coli [15] = conditions: at 10 µM
[16] = Cytotoxicity against human lymphoblastoid cells assessed as cell vaibility at 3.4 uM; format: cell-based; conditions: read-out: Activity
[17] = Induction of GSH-adduct formation in citrate buffer at100 uM by RP-LC/MS analysis; conditions: 100 µM
[18] = target: Methionine aminopeptidase 1 (Homo sapiens) (UniProt P53582); conditions: at 10 µM
[19] = Half life of the compound in tris buffer at pH 7.8
MeWo = assay: Cytotoxicity against human MeWo cells after 72 hrs by crystal violet staining method; format: ADME, cell-based
A-431 = assay: Cytotoxicity against human A431 cells after 72 hrs by crystal violet staining method; format: ADME, cell-based; conditions: A-431, 72 h
[20] = Prodrug activation in citrate buffer assessed as debromination at 100 uM at pH 6 in presence of GSH; format: physicochemical; conditions: pH 6, 100 µM
Summary of the method: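 Inhibitor and glutathione, each at 100 µM final, in 50 mM sodium citrate pH 6.0. Aliquots were withdrawn every 30 s for 3 min and at 4 and 5 min, quenched, and analysed by reversed-phase HPLC-UV.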

Staphylococcus aureus [21] = assay: microbe, parasite or virus in culture; format: functional; conditions: NCTC 10442
[22] = target: UDP-N-acetylglucosamine 1-carboxyvinyltransferase (Escherichia coli K-12) (UniProt P0A749); assay: Inhibition of Escherichia coli MurA expressed in Escherichia coli BL21(lambdaDE3) using UNAG and PEP as substrate at 50 to 500 uM incubated for 30 mins by 2,2'-dithiopyridine based spectrophotometric analysis; summary of the method: as §1
CAPAN-1 = assay: Cytotoxicity against human Capan1 cells after 72 hrs by crystal violet staining method; format: ADME, cell-based; conditions: CAPAN-1, 72 h
[23] = target: Methionine aminopeptidase 2 (Homo sapiens) (UniProt P50579); conditions: at 10 µM
Sequence of Methionine aminopeptidase 2 (Homo sapiens) (P50579 2-478 limits assumed): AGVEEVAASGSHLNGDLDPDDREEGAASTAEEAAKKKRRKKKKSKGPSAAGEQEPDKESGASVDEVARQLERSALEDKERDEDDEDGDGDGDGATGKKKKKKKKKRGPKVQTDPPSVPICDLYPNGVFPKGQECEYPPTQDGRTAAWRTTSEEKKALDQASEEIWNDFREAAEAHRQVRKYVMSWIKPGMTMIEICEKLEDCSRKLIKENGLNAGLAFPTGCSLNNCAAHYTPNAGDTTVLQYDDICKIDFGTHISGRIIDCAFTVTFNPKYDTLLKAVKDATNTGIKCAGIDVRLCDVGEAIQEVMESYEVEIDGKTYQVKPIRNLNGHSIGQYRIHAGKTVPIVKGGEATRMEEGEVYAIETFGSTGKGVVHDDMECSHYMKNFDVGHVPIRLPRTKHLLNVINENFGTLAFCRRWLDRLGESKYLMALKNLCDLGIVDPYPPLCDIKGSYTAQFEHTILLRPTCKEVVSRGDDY

Dengue virus = conditions: at 50 µM
[24] = target: T1, UDP-N-acetylglucosamine 1-carboxyvinyltransferase; assay: Inhibition of Escherichia coli MurA expressed in Escherichia coli BL21(lambdaDE3) using UNAG and PEP as substrate incubated for 10 mins prior to PEP addition measured after 60 mins by spectrophotometric analysis; conditions: read-out: IC50
Ca-Ski = assay: Cytotoxicity against human CaSki cells after 72 hrs by crystal violet staining method; format: ADME, cell-based
[25] = Induction of GSSG formation in citrate buffer at 100 uM by RP-LC/MS analysis
[26] = Cytotoxicity against human SW707 cells after 72 hrs by crystal violet staining method; format: ADME, cell-based; conditions: SW707, 72 h
[27] = Drug degradation in Muller-Hinton medium assessed as disappearance of parent compound at 100 uM at pH 7.2 by HPLC-UV analysis; format: physicochemical; conditions: buffer, pH 7.2, 100 µM; TDE = time-dependent effect; summary of the method: as §2
[28] = Half life of the compound in Muller-Hinton medium at 100 uM at pH 5.8; format: physicochemical; summary of the method: as §2
Pseudomonas aeruginosa = assay: microbe, parasite or virus in culture; format: functional; conditions: ATCC 27853

## O=[N+]([O-])/C(Br)=C/c1ccc(Br)o1
[1]
  IC50: 18.7 µM
[2]
  Stability: Unstable
Staphylococcus aureus [3]
  MIC: 4 µg/mL (≈ 13.5 µM)
[4]
  Drug metabolism: Active
[5]
  inhibition: Active
HaCaT
  IC50: 33 µM
[6]
  half-life: 360 min
[7]
  IC50: 9 µM
[8]
  inhibition: Active
[9]
  IC50: 2.8 µM
[10]
  IC50: 3.9 µM
Calu-6
  IC50: 10 µM
[11]
  inhibition: tde
Escherichia coli [12]
  MIC: 4 µg/mL (≈ 13.5 µM)
[13]
  half-life at 100 µM: 8 min
[14]
  inhibition: 8%
Escherichia coli [15]
  inhibition: 85%
[16]
  viability at 3.4 µM: > 70%
[17]
  Activity: Not Active
[18]
  inhibition: inactive
[19]
  half-life: 30 min
MeWo
  IC50: 43 µM
A-431
  IC50: 24 µM
[20]
  Drug metabolism: Active
Staphylococcus aureus [21]
  MIC: 4 µg/mL (≈ 13.5 µM)
[22]
  inhibition: Active
CAPAN-1
  IC50: 36 µM
[23]
  inhibition: 13%
Dengue virus
  inhibition: 12%
[24]
  IC50: 2.8 µM
Ca-Ski
  IC50: 50 µM
[25]
  Activity: Not Active
[26]
  IC50: 47 µM
[27]
  Drug degradation: tde
[28]
  half-life at 100 µM: 60 min
Pseudomonas aeruginosa
  MIC: 2 µg/mL (≈ 6.74 µM)
